Active and inactive are the calls of the source. The rule behind the calls is not given here.
Columns and labels:
Aspergillus niger [1] = assay: Antifungal activity against Aspergillus niger ATCC 16404 at 187.7 uM after 48 hrs by CLSI method; assay type: functional, organism-based
Candida albicans [2] = assay: Antifungal activity against Candida albicans ATCC 32354 at 187.7 uM after 48 hrs by CLSI method; assay type: functional, organism-based
How it was run: (§1)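 Candida inocula came from 24–72-h SD agar colonies suspended in saline. They were diluted by OD630 standard curve into RPMI 1640 (0.2% dextrose, 0.03% glutamine, 0.165 M MOPS, pH 7.0) to 1.5 × 10³ CFU/ml. Compounds were run as 11 twofold dilutions in 20% DMSO-saline, in duplicate, at 35°C for 48 h, with OD530 read before and after. Percent growth at the top concentration, IC50, MIC, and MFC (SD agar plating) were derived.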

Candida albicans [3] = assay: Antifungal activity against Candida albicans ATCC 200955 at 187.7 uM after 48 hrs by CLSI method; assay type: functional, organism-based; how it was run: as §1
Trichophyton rubrum [4] = assay: Antifungal activity against Trichophyton rubrum ATCC MYA-4438 at 187.7 uM after 5 days by CLSI method; assay type: functional, organism-based
Aspergillus fumigatus [5] = assay: Antifungal activity against Aspergillus fumigatus ATCC 204305 at 187.7 uM after 48 hrs by CLSI method; assay type: functional, organism-based
Candida albicans [6] = assay: Antifungal activity against Candida albicans ATCC 14053 at 187.7 uM after 48 hrs by CLSI method; assay type: functional, organism-based
Candida parapsilosis = assay: Antifungal activity against Candida parapsilosis ATCC 22019 at 187.7 uM after 48 hrs by CLSI method; assay type: functional, organism-based
How it was run: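 Yeast suspensions made from 3-5 colonies off 24-72 h SD agar plates in saline. They were diluted by OD630 standard curve in RPMI 1640 (0.2% dextrose, 0.03% glutamine, 0.165 M MOPS, pH 7.0) to 1.5 × 10³ CFU/ml. Twofold dilutions (11 concentrations, 20% DMSO-saline) run in duplicate. OD530 read before and after 35°C, 48 h. Line values are top test concentrations; no-growth endpoints give MIC/MFC.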

Candida albicans [7] = assay: Antifungal activity against Candida albicans ATCC 60193 at 187.7 uM after 48 hrs by CLSI method; assay type: functional, organism-based; how it was run: as §1
Mus musculus = assay: Toxicity in mouse up to 34 umol/kg/day, ip for 3 days; assay type: organism-based; conditions: in vivo, 72 h
Cryptococcus neoformans [8] = assay: Antifungal activity against Cryptococcus neoformans ATCC 66031 at 169.8 uM after 72 hrs by CLSI method; assay type: functional, organism-based
How it was run: (§2)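 SD broth replaced RPMI because growth in RPMI was poor; other CLSI conditions were kept. Inoculum was 1.5 × 10³ CFU/ml from colonies on SD agar, checked by plating. Twofold serial dilutions (11 concentrations) in 20% DMSO-saline were tested in duplicate. OD530 was read before and after incubation at 35°C for 72 h. Percent growth gave IC50; the MIC is the lowest concentration with no detectable growth.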

Aspergillus fumigatus [9] = assay: Antifungal activity against Aspergillus fumigatus ATCC 204305 at 169.8 uM after 48 hrs by CLSI method; assay type: functional, organism-based
Candida albicans [10] = assay: Antifungal activity against Fluconazole resistant Candida albicans isolate 17 at 169.8 uM after 48 hrs by CLSI method; assay type: functional, organism-based
How it was run: (§3)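 Candida in CLSI broth microdilution. Saline colony suspension set to 1.5 × 10³ CFU/ml (final) in MOPS-buffered RPMI 1640, pH 7.0. Test agent given as twofold serial dilutions in 20% DMSO-saline, duplicate wells. 35°C for 48 h. Growth read as OD530 before and after incubation. Percent inhibition scored at the highest test concentration.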

Candida albicans [11] = assay: Antifungal activity against Candida albicans ATCC 200955 at 198.1 uM after 48 hrs by CLSI method; assay type: functional, organism-based; how it was run: as §1
Candida albicans [12] = assay: Antifungal activity against Candida albicans ATCC 14053 at 198.1 uM after 48 hrs by CLSI method; assay type: functional, organism-based
Aspergillus fumigatus [13] = assay: Antifungal activity against Aspergillus fumigatus ATCC 90906 at 198.1 uM after 48 hrs by CLSI method; assay type: functional, organism-based
Nakaseomyces glabratus [14] = assay: Antifungal activity against Candida glabrata ATCC 90030 at 198.1 uM after 48 hrs by CLSI method; assay type: functional, organism-based; how it was run: as §1
Aspergillus flavus = assay: Antifungal activity against Aspergillus flavus ATCC 204304 at 9.4 uM after 48 hrs by CLSI method; assay type: functional, organism-based
How it was run: (§4)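 Aspergillus growth on 1–6-week potato dextrose slants scraped and Miracloth-filtered. Inoculum sized by OD630 curve to 2.7 × 10⁴ CFU/ml (final) in 5% Alamar blue-RPMI 1640 (MOPS, pH 7.0). Duplicate twofold dilutions from 20% DMSO-saline. 35°C for 48 h. Fluorescence 544/590 nm read before and after. Percent inhibition taken at the highest test concentration.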

Candida albicans [15] = assay: Antifungal activity against Candida albicans ATCC 200955 at 9.4 uM after 48 hrs by CLSI method; assay type: functional, organism-based; how it was run: as §3
Candida tropicalis = assay: Antifungal activity against Candida tropicalis ATCC 750 at 9.4 uM after 48 hrs by CLSI method; assay type: functional, organism-based; how it was run: as §3
Aspergillus fumigatus [16] = assay: Antifungal activity against Aspergillus fumigatus ATCC 204305 at 9.4 uM after 48 hrs by CLSI method; assay type: functional, organism-based; how it was run: as §4
Candida albicans [17] = assay: Antifungal activity against Fluconazole resistant Candida albicans isolate 17 at 9.4 uM after 48 hrs by CLSI method; assay type: functional, organism-based; how it was run: as §3
Candida albicans [18] = assay: Antifungal activity against Candida albicans ATCC 60193 at 9.4 uM after 48 hrs by CLSI method; assay type: functional, organism-based; how it was run: as §3
Candida albicans [19] = assay: Antifungal activity against Candida albicans ATCC 14053 at 9.4 uM after 48 hrs by CLSI method; assay type: functional, organism-based; how it was run: as §3
Trichophyton rubrum [20] = assay: Antifungal activity against Trichophyton rubrum ATCC MYA-4438 at 9.4 uM after 5 days by CLSI method; assay type: functional, organism-based
How it was run: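 Trichophyton growth scraped from 1–6-week potato dextrose slants and filtered through Miracloth. Inoculum 2.7 × 10⁴ CFU/ml (final) in 5% Alamar blue-RPMI 1640 buffered with MOPS, pH 7.0. Duplicate twofold dilutions from 20% DMSO-saline. Incubated 35°C for 5 days. Fluorescence read at 544 nm excitation, 590 nm emission. Inhibition assessed at the highest test concentration.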

Nakaseomyces glabratus [21] = assay: Antifungal activity against Candida glabrata ATCC 90030 at 9.4 uM after 48 hrs by CLSI method; assay type: functional, organism-based; how it was run: as §3
Cryptococcus neoformans [22] = assay: Antifungal activity against Cryptococcus neoformans ATCC 90113 at 168.9 uM after 72 hrs by CLSI method; assay type: functional, organism-based; how it was run: as §2
Aspergillus fumigatus [23] = assay: Antifungal activity against Aspergillus fumigatus ATCC 204305 at 168.9 uM after 48 hrs by CLSI method; assay type: functional, organism-based
Cryptococcus neoformans [24] = assay: Antifungal activity against Cryptococcus neoformans ATCC 66031 at 168.9 uM after 72 hrs by CLSI method; assay type: functional, organism-based; how it was run: as §2
Aspergillus niger [25] = assay: Antifungal activity against Aspergillus niger ATCC 16404 at 168.9 uM after 48 hrs by CLSI method; assay type: functional, organism-based
Aspergillus fumigatus [26] = assay: Antifungal activity against Aspergillus fumigatus ATCC 90906 at 168.9 uM after 48 hrs by CLSI method; assay type: functional, organism-based
Candida albicans [27] = assay: Antifungal activity against Fluconazole resistant Candida albicans isolate 1 at 168.9 uM after 48 hrs by CLSI method; assay type: functional, organism-based; how it was run: as §3
Candida albicans [28] = assay: Antifungal activity against Candida albicans ATCC 14053 at 168.9 uM after 48 hrs by CLSI method; assay type: functional, organism-based

Structure (SMILES): CCCCCCCCCCC#CCCCCC(=O)O
- Activity (Aspergillus niger [1]): inactive
- Activity (Candida albicans [2]): inactive
- Activity (Candida albicans [3]): inactive
- Activity (Trichophyton rubrum [4]): inactive
- Activity (Aspergillus fumigatus [5]): inactive
- Activity (Candida albicans [6]): inactive
- Activity (Candida parapsilosis): inactive
- Activity (Candida albicans [7]): inactive

Structure (SMILES): CCCCCCCCCCCCC#CCCCCC(=O)O [6-NONADECYNOIC ACID]
- Activity (Mus musculus): Non-toxic
- Activity (Cryptococcus neoformans [8]): inactive
- Activity (Aspergillus fumigatus [9]): inactive
- Activity (Candida albicans [10]): inactive

Structure (SMILES): CCCCCCCCCC#CCCCCC(=O)O
- Activity (Candida albicans [11]): inactive
- Activity (Candida albicans [12]): inactive
- Activity (Aspergillus fumigatus [13]): inactive
- Activity (Nakaseomyces glabratus [14]): inactive

Structure (SMILES): CC(=O)N1CCN(c2ccc(OCC3COC(Cn4ccnc4)(c4ccc(Cl)cc4Cl)O3)cc2)CC1 (configuration not stated) [KETOCONAZOLE]
- Activity (Aspergillus flavus): inactive
- Activity (Candida albicans [15]): inactive
- Activity (Candida tropicalis): inactive
- Activity (Aspergillus fumigatus [16]): inactive
- Activity (Candida albicans [17]): inactive
- Activity (Candida albicans [18]): inactive
- Activity (Candida albicans [19]): inactive
- Activity (Trichophyton rubrum [20]): inactive
- Activity (Nakaseomyces glabratus [21]): inactive

Structure (SMILES): CCCCCC#CCC#CCC#CCC#CCCCC(=O)O
- Activity (Cryptococcus neoformans [22]): inactive
- Activity (Aspergillus fumigatus [23]): inactive
- Activity (Cryptococcus neoformans [24]): inactive
- Activity (Aspergillus niger [25]): inactive
- Activity (Aspergillus fumigatus [26]): inactive
- Activity (Candida albicans [27]): inactive
- Activity (Candida albicans [28]): inactive

Reference: ChEMBL document CHEMBL1275449, “Potent in vitro antifungal activities of naturally occurring acetylenic acids” (Antimicrob Agents Chemother, 2008)
